Source: ChEMBL document CHEMBL1129588, “Development of potent thrombin receptor antagonist peptides” (J Med Chem, 1996)
Non-standard residues stand in square brackets, D forms with d. Residues, ends and D or L forms follow the SMILES beside them. *: point of attachment. X7 = CC(=O)N(C(=O)/C=C/c1ccc(F)cc1)[C@@H](Cc1ccc(F)cc1)C(=O)*; Phe(4-guanidino) = N=C(N)Nc1ccc(C[C@H](N)C(=O)O)cc1; Phe(4-F) = N[C@@H](Cc1ccc(F)cc1)C(=O)O; 1Nal = N[C@@H](Cc1cccc2ccccc12)C(=O)O; 2Nal = N[C@@H](Cc1ccc2ccccc2c1)C(=O)O; Thiophene3carbonyl = O=C(c1ccsc1)*; Tic = O=C(O)[C@@H]1Cc2ccccc2CN1; Thz = O=C(O)[C@@H]1CSCN1; X2 = O=S(=O)(c1cccs1)*; X1 = O=C(c1ccoc1)*; βAla = NCCC(=O)O

Biological target: T1, Proteinase-activated receptor 1 (Homo sapiens, UniProt P25116)
T1 sequence (P25116 whole entry): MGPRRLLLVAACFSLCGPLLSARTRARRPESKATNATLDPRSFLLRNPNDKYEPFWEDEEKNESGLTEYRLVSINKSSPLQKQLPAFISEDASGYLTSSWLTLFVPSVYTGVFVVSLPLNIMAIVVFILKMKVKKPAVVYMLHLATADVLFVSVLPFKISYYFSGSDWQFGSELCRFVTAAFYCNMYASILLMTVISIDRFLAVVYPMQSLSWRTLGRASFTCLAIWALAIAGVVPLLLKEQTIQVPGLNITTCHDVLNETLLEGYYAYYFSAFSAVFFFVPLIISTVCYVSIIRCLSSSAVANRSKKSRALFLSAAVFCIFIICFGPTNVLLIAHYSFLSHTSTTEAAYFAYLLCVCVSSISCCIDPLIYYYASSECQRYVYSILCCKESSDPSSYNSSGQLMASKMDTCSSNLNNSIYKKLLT
Assay: Concentration of compound required to inhibit agonist ([…], at 3 uM) induced platelet aggregation by 50%;PA=not experimentally achieved; call rule not given here
Format: functional
Procedure, shortened: (§1)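 Gel-filtered human platelets in a microtiter turbidity aggregation assay, preincubated with test peptide and then stimulated with SFLLRNP-NH₂ at 3 μM. […] N is the number of determinations.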

Row | Structure (SMILES) | EC50
1 | CC(C)C[C@H](NC(=O)[C@H](Cc1ccc(NC(=N)N)cc1)NC(=O)[C@H](Cc1ccc(F)cc1)NC(=O)c1ccoc1)C(=O)N[C@@H](CCCN=C(N)N)C(N)=O (X1-[Phe(4-F)][Phe(4-guanidino)]LR-NH2) | Not Active

System: not listed separately
Assay: Concentration to stimulate human platelet aggregation
Format: functional
Procedure, shortened: (§2)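 Peptides were added alone to gel-filtered human platelets, and aggregation was read by microtiter turbidity. EC₅₀ is the concentration stimulating 50% of maximum aggregation. N is the number of determinations. A peptide is called a partial agonist where maximum aggregation was not reached experimentally.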

Row | Structure (SMILES) | EC50
2 | CC(C)C[C@H](NC(=O)[C@H](CC(C)C)NC(=O)[C@H](Cc1ccccc1)NC(=O)[C@@H]1CSCN1)C(=O)N[C@@H](CCCN=C(N)N)C(N)=O (H-[Thz]FLLR-NH2) | 46000 nM
3 | CC(C)C[C@H](NC(=O)[C@H](CC(C)C)NC(=O)[C@H](Cc1ccc(I)cc1)NC(=O)[C@@H](N)CO)C(=O)N[C@@H](CCCN=C(N)N)C(N)=O | 9270 nM
4 | CC(C)C[C@H](NC(=O)[C@H](CC(C)C)NC(=O)[C@H](Cc1ccc(N)cc1)NC(=O)[C@@H](N)CO)C(=O)N[C@@H](CCCN=C(N)N)C(N)=O | 18000 nM
5 | CC(C)C[C@H](NC(=O)[C@H](CC(C)C)NC(=O)[C@H](Cc1ccc(F)cc1)NC(=O)[C@@H](N)CO)C(=O)N[C@@H](CCCN=C(N)N)C(N)=O | 130 nM
6 | CC(C)C[C@H](NC(=O)[C@H](CC(C)C)NC(=O)[C@H](Cc1ccc(NC(=N)N)cc1)NC(=O)[C@@H](N)CO)C(=O)N[C@@H](CCCN=C(N)N)C(N)=O | > 300000 nM
7 | CC(C)C[C@H](NC(=O)[C@H](Cc1cccc2ccccc12)NC(=O)[C@H](Cc1ccc(F)cc1)NC(=O)[C@@H](N)CO)C(=O)N[C@@H](CCCN=C(N)N)C(N)=O (H-S[Phe(4-F)][1Nal]LR-NH2) | 160 nM
8 | CC(C)C[C@H](NC(=O)[C@H](CC(C)C)NC(=O)[C@H](Cc1ccccc1)NC(=O)[C@@H](N)CO)C(=O)N[C@@H](CCCN=C(N)N)C(N)=O | 400 nM
9 | CC(C)C[C@H](NC(=O)[C@@H]1Cc2ccccc2CN1C(=O)[C@H](Cc1ccc(F)cc1)NC(=O)[C@@H](N)CO)C(=O)N[C@@H](CCCN=C(N)N)C(N)=O (H-S[Phe(4-F)][Tic]LR-NH2) | 470 nM
10 | CC(C)C[C@H](NC(=O)[C@H](Cc1ccc(NC(=N)N)cc1)NC(=O)[C@H](Cc1ccc(F)cc1)NC(=O)[C@@H](N)CO)C(=O)N[C@@H](CCCN=C(N)N)C(N)=O (H-S[Phe(4-F)][Phe(4-guanidino)]LR-NH2) | 40 nM
11 | CC(=O)N1CSC[C@H]1C(=O)N[C@@H](Cc1ccccc1)C(=O)N[C@@H](CC(C)C)C(=O)N[C@@H](CC(C)C)C(=O)N[C@@H](CCCN=C(N)N)C(N)=O (Ac-[Thz]FLLR-NH2) | > 300000 nM
12 | CC(C)C[C@H](NC(=O)[C@H](Cc1ccc(F)cc1)NC(=O)[C@H](Cc1ccc(F)cc1)NC(=O)[C@@H](N)CO)C(=O)N[C@@H](CCCN=C(N)N)C(N)=O (H-S[Phe(4-F)][Phe(4-F)]LR-NH2) | 100 nM
13 | CC(C)C[C@H](NC(=O)[C@H](Cc1ccc2ccccc2c1)NC(=O)[C@H](Cc1ccc(F)cc1)NC(=O)[C@@H](N)CO)C(=O)N[C@@H](CCCN=C(N)N)C(N)=O (H-S[Phe(4-F)][2Nal]LR-NH2) | 80 nM
14 | CC(C)C[C@H](NC(=O)[C@H](CC(C)C)NC(=O)[C@H](CCc1ccccc1)NC(=O)[C@@H](N)CO)C(=O)N[C@@H](CCCN=C(N)N)C(N)=O | > 300000 nM
15 | CC(=O)NCCC(=O)N[C@@H](Cc1ccccc1)C(=O)N[C@@H](CC(C)C)C(=O)N[C@@H](CC(C)C)C(=O)N[C@@H](CCCN=C(N)N)C(N)=O (Ac-[βAla]FLLR-NH2) | 1800 nM

Biological target: T1, Proteinase-activated receptor 1
Assay: Effective concentration of compound for stimulation of 50% maximum platelet aggregation; PA=not experimentally achieved
Format: functional
Procedure, shortened: as §2

Row | Structure (SMILES) | EC50
16 | CC(C)C[C@H](NC(=O)[C@H](Cc1ccc(NC(=N)N)cc1)NC(=O)[C@H](Cc1ccc(F)cc1)NC(=O)c1ccsc1)C(=O)N[C@@H](CCCN=C(N)N)C(N)=O (Thiophene3carbonyl-[Phe(4-F)][Phe(4-guanidino)]LR-NH2) | Not Active

Biological target: T1, Proteinase-activated receptor 1

Row | Structure (SMILES) | IC50
17 | CC(C)C[C@H](NC(=O)[C@H](Cc1ccc(NC(=N)N)cc1)NC(=O)[C@H](Cc1ccc(F)cc1)NC(=O)c1ccsc1)C(=O)N[C@@H](CCCN=C(N)N)C(N)=O (Thiophene3carbonyl-[Phe(4-F)][Phe(4-guanidino)]LR-NH2) | 24 nM
18 | C/C=C/C=C/CC(=O)N(C(C)=O)[C@@H](Cc1ccc(F)cc1)C(=O)N[C@@H](Cc1ccc(NC(=N)N)cc1)C(=O)N[C@@H](CC(C)C)C(=O)N[C@@H](CCCN=C(N)N)C(N)=O | 24 nM
19 | CC(=O)N(C1CCCC1)[C@@H](Cc1ccc(F)cc1)C(=O)N[C@@H](Cc1ccc(NC(=N)N)cc1)C(=O)N[C@@H](CC(C)C)C(=O)N[C@@H](CCCN=C(N)N)C(N)=O | 370 nM
20 | CC(C)C[C@H](NC(=O)[C@H](Cc1ccc(NC(=N)N)cc1)NC(=O)[C@H](Cc1ccc(F)cc1)NS(=O)(=O)c1cccs1)C(=O)N[C@@H](CCCN=C(N)N)C(N)=O (X2-[Phe(4-F)][Phe(4-guanidino)]LR-NH2) | 8950 nM
21 | CC(=O)N(C(=O)/C=C/c1ccccc1)[C@@H](Cc1ccc(F)cc1)C(=O)N[C@@H](Cc1ccc(NC(=N)N)cc1)C(N)=O | 780 nM
22 | CC(=O)N(C(=O)/C=C/c1ccccc1)[C@@H](Cc1ccc(F)cc1)C(=O)N[C@@H](CCCN=C(N(C)C)N(C)C)C(=O)N[C@@H](CC(C)C)C(=O)N[C@@H](CCCN=C(N)N)C(N)=O | 320 nM
23 | CC(=O)N(C(=O)/C=C/c1ccccc1)[C@@H](Cc1ccc(F)cc1)C(=O)N[C@@H](Cc1ccc(Cl)cc1)C(=O)N[C@@H](CC(C)C)C(=O)N[C@@H](CCCN=C(N)N)C(N)=O | 4710 nM
24 | CC(=O)N(c1cccc(Cl)c1)[C@@H](Cc1ccc(F)cc1)C(=O)N[C@@H](Cc1ccc(NC(=N)N)cc1)C(=O)N[C@@H](CC(C)C)C(=O)N[C@@H](CCCN=C(N)N)C(N)=O | 110 nM
25 | CC#Cc1ccccc1C(=O)N(C(C)=O)[C@@H](Cc1ccc(F)cc1)C(=O)N[C@@H](Cc1ccc(NC(=N)N)cc1)C(=O)N[C@@H](CC(C)C)C(=O)N[C@@H](CCCN=C(N)N)C(N)=O | 23 nM
26 | CC(=O)N(c1ccsc1)[C@@H](Cc1ccc(F)cc1)C(=O)N[C@@H](Cc1ccc(NC(=N)N)cc1)C(=O)N[C@@H](CC(C)C)C(=O)N[C@@H](CCCN=C(N)N)C(N)=O | 310 nM
27 | CC(=O)N(C(=O)/C=C/c1ccc(C)cc1)[C@@H](Cc1ccc(F)cc1)C(=O)N[C@@H](Cc1ccc(NC(=N)N)cc1)C(=O)N[C@@H](CC(C)C)C(=O)N[C@@H](CCCN=C(N)N)C(N)=O (stereo in doubt; 45) | 34 nM
28 | CC(=O)N(C(=O)/C=C/c1ccc(F)cc1)[C@@H](Cc1ccc(F)cc1)C(=O)N[C@@H](Cc1ccc(NC(=N)N)cc1)C(=O)N[C@@H](CC(C)C)C(=O)N[C@@H](CCCN=C(N)N)C(=O)N[C@@H](CCCN=C(N)N)C(N)=O (X7-[Phe(4-guanidino)]LRR-NH2) | 19 nM
29 | CC(=O)N(C(=O)/C=C/c1ccccc1)[C@@H](Cc1ccc(F)cc1)C(=O)N[C@@H](CCN=C(N)N)C(=O)N[C@@H](CC(C)C)C(=O)N[C@@H](CCCN=C(N)N)C(N)=O | 28 nM
30 | CC(=O)N(C(=O)/C=C/c1ccccc1)[C@@H](Cc1ccc(F)cc1)C(=O)N[C@@H](Cc1ccc(NC(=N)N)cc1)C(=O)N[C@@H](CC(C)C)C(=O)N[C@@H](CCCN=C(N)N)C(=O)N[C@@H](CCCN)C(=O)CC(N)=O | 16.6 nM
31 | CC(=O)N(C(=O)/C=C/c1ccc(Cl)cc1)[C@@H](Cc1ccc(F)cc1)C(=O)N[C@@H](Cc1ccc(NC(=N)N)cc1)C(=O)N[C@@H](CC(C)C)C(=O)N[C@@H](CCCN=C(N)N)C(N)=O | 99 nM
32 | CC(=O)N(C(=O)c1ccc(-c2ccccc2)cc1)[C@@H](Cc1ccc(F)cc1)C(=O)N[C@@H](Cc1ccc(NC(=N)N)cc1)C(=O)N[C@@H](CC(C)C)C(=O)N[C@@H](CCCN=C(N)N)C(N)=O | 46 nM
33 | CC(=O)N(C(=O)/C=C/c1ccccc1)[C@@H](Cc1ccc(F)cc1)C(=O)N[C@@H](CCCCN)C(=O)N[C@@H](CC(C)C)C(=O)N[C@@H](CCCN=C(N)N)C(N)=O | 39 nM
34 | CCC(=O)c1cccc(N(C(C)=O)[C@@H](Cc2ccc(F)cc2)C(=O)N[C@@H](Cc2ccc(NC(=N)N)cc2)C(=O)N[C@@H](CC(C)C)C(=O)N[C@@H](CCCN=C(N)N)C(N)=O)c1 | 42 nM
35 | CC(=O)N(Oc1c[nH]c2ccccc12)[C@@H](Cc1ccc(F)cc1)C(=O)N[C@@H](Cc1ccc(NC(=N)N)cc1)C(=O)N[C@@H](CC(C)C)C(=O)N[C@@H](CCCN=C(N)N)C(N)=O | 130 nM
36 | CC(=O)N(C(=O)Cc1ccc2ccccc2c1)[C@@H](Cc1ccc(F)cc1)C(=O)N[C@@H](Cc1ccc(NC(=N)N)cc1)C(=O)N[C@@H](CC(C)C)C(=O)N[C@@H](CCCN=C(N)N)C(N)=O | 295 nM
37 | CC(C)C[C@H](NC(=O)[C@H](Cc1ccc(NC(=N)N)cc1)NC(=O)[C@H](Cc1ccc(F)cc1)NC(=O)c1ccoc1)C(=O)N[C@@H](CCCN=C(N)N)C(N)=O (X1-[Phe(4-F)][Phe(4-guanidino)]LR-NH2) | 29 nM
38 | CC(=O)N(C(=O)/C=C/c1ccccc1)[C@@H](Cc1ccc(F)cc1)C(=O)N[C@@H](Cc1ccc2ccccc2c1)C(=O)N[C@@H](CC(C)C)C(=O)N[C@@H](CCCN=C(N)N)C(N)=O | 246 nM

Biological target: T1, Proteinase-activated receptor 1
Assay: Concentration of compound required to inhibit agonist ([…], at 3 uM) induced platelet aggregation by 50%; PA=not experimentally achieved
Format: functional
Procedure, shortened: as §1

Row | Structure (SMILES) | IC50
39 | C/C=C/C=C/CC(=O)N(C(C)=O)[C@@H](Cc1ccc(F)cc1)C(=O)N[C@@H](Cc1ccc(NC(=N)N)cc1)C(=O)N[C@@H](CC(C)C)C(=O)N[C@@H](CCCN=C(N)N)C(N)=O | Not Active
